Data reported in ChEMBL document CHEMBL3272181, “Design of substrate-site-directed irreversible inhibitors of adenosine 5'-phosphate aminohydrolase. Effect of substrate substituents on affinity for the substrate site” (J Med Chem, 1976).
One block for each molecule: values may come before it.

How the values were obtained:
[1] = Retardation factor, Rf of the compound in 5:2:3 1-butanol-acetic acid-water by paper chromatographic analysis; format: physicochemical; details: buffer
Oryctolagus cuniculus [2] = organism: Oryctolagus cuniculus; test: Activity at rabbit muscle AMP aminohydrolase by Lineweaver-Burk plot analysis; format: tissue-based; details: Muscle tissue
Summary of the method: (§1)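 Rabbit-muscle AMP aminohydrolase (Grade IV), diluted into 1 M KCl before use. Assayed at 22° in 0.01 M citrate buffer pH 6.5 with 25 mM KCl, following the fall in absorbance at 265 nm (Δε 8400, except 8-bromo-AMP). Initial velocities were linear and proportional to enzyme. At least four substrate and two inhibitor levels were used; parameters came from Lineweaver-Burk plots.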

Oryctolagus cuniculus [3] = organism: Oryctolagus cuniculus; test: Activity at rabbit muscle AMP aminohydrolase after 24 hrs by Lineweaver-Burk plot analysis relative to AMP; format: tissue-based; details: Muscle tissue
[4] = Retardation factor, Rf of the compound in 1:1 2-propanol-0.25 M triethylammonium bicarbonate by paper chromatographic analysis; format: physicochemical
[5] = Linear competitive inhibition of rabbit muscle AMP aminohydrolase using AMP as substrate at 27 to 54 uM by Lineweaver-Burk plot analysis; format: tissue-based, Oryctolagus cuniculus, Muscle tissue; summary of the method: as §1
[6] = Retardation factor, Rf of the compound in 7:3 1-propanol-water by paper chromatographic analysis; format: physicochemical; details: buffer
[7] = Linear competitive inhibition of rabbit muscle AMP aminohydrolase using AMP as substrate at 49 to 99 uM by Lineweaver-Burk plot analysis; format: tissue-based, Oryctolagus cuniculus, Muscle tissue; summary of the method: as §1
[8] = Retardation factor, Rf of the compound in 4:1:5 1-butanol-acetic acid-water by paper chromatographic analysis; format: physicochemical; details: buffer
[9] = Linear competitive inhibition of rabbit muscle AMP aminohydrolase using AMP as substrate at 49 to 148 uM by Lineweaver-Burk plot analysis; format: tissue-based, Oryctolagus cuniculus, Muscle tissue; summary of the method: as §1
[10] = Retardation factor, Rf of the compound in 7:3 95% ethanol-1M ammonium acetate at pH 7.5 by paper chromatographic analysis; format: physicochemical
[11] = Retardation factor, Rf of the compound in 7:1:2 2-propanol-concentrated ammonia-water by paper chromatographic analysis; format: physicochemical; details: buffer
[12] = Non-linear competitive inhibition of rabbit muscle AMP aminohydrolase using AMP as substrate at 46 uM by Lineweaver-Burk plot analysis; format: tissue-based, Oryctolagus cuniculus, Muscle tissue; summary of the method: as §1
Oryctolagus cuniculus [13] = organism: Oryctolagus cuniculus; test: Activity at rabbit muscle AMP aminohydrolase after 48 hrs by Lineweaver-Burk plot analysis relative to AMP; format: tissue-based; details: Muscle tissue
[14] = Non-linear competitive inhibition of rabbit muscle AMP aminohydrolase using AMP as substrate at 23 uM by Lineweaver-Burk plot analysis; format: tissue-based, Oryctolagus cuniculus, Muscle tissue; summary of the method: as §1
[15] = Linear noncompetitive inhibition of rabbit muscle AMP aminohydrolase using AMP as substrate at 19 to 38 uM by Lineweaver-Burk plot analysis; format: tissue-based, Oryctolagus cuniculus, Muscle tissue; summary of the method: as §1
[16] = Linear competitive inhibition of rabbit muscle AMP aminohydrolase using AMP as substrate at 14 to 28 uM by Lineweaver-Burk plot analysis; format: tissue-based, Oryctolagus cuniculus, Muscle tissue; summary of the method: as §1
[17] = Linear competitive inhibition of rabbit muscle AMP aminohydrolase using AMP as substrate at 11 to 22 uM by Lineweaver-Burk plot analysis; format: tissue-based, Oryctolagus cuniculus, Muscle tissue; summary of the method: as §1
[18] = Linear competitive inhibition of rabbit muscle AMP aminohydrolase using AMP as substrate at 12 to 24 uM by Lineweaver-Burk plot analysis; format: tissue-based, Oryctolagus cuniculus, Muscle tissue; summary of the method: as §1
[19] = Linear competitive inhibition of rabbit muscle AMP aminohydrolase using AMP as substrate at 11 to 23 uM by Lineweaver-Burk plot analysis; format: tissue-based, Oryctolagus cuniculus, Muscle tissue; summary of the method: as §1
[20] = Stability of the compound assessed as bacterial protease type 10-mediated amide linkage cleavage at pH 7.6 after 24 hrs by paper electrophoretic analysis; format: ADME; details: bacteria, buffer, pH 7.6, 24 h
Summary of the method: (§2)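 Compounds were incubated at 37° for 24 h in 0.05 M Tris pH 7.6 (2 ml) with one of: acylase 20 mg; pancreatic protease I 20 mg; fungal II 20 mg; papaya III 10 mg; bacterial IV 200 mg; VI 30 mg; VII 30 or 15 mg; X 5 mg; or hog-intestine peptidase 20 mg. Amide cleavage was checked by paper electrophoresis (pH 7.6, 4 kV, 30 min).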

[21] = Stability of the compound assessed as bacterial protease type 7-mediated amide linkage cleavage at pH 7.6 after 24 hrs by paper electrophoretic analysis; format: ADME; details: bacteria, buffer, pH 7.6, 24 h; summary of the method: as §2
[22] = Stability of the compound assessed as bacterial protease type 6-mediated amide linkage cleavage at pH 7.6 after 24 hrs by paper electrophoretic analysis; format: ADME; details: bacteria, buffer, pH 7.6, 24 h; summary of the method: as §2
[23] = Stability of the compound assessed as fungal protease type 2-mediated amide linkage cleavage at pH 7.6 after 24 hrs by paper electrophoretic analysis; format: ADME; details: fungi, buffer, pH 7.6, 24 h; summary of the method: as §2
[24] = Stability of the compound assessed as hog intestinal peptidase-mediated amide linkage cleavage at pH 7.6 after 24 hrs by paper electrophoretic analysis; format: ADME, Sus scrofa; details: pig, isolated protein, pH 7.6, 24 h; summary of the method: as §2
[25] = Stability of the compound assessed as papaya protease type 3-mediated amide linkage cleavage at pH 7.6 after 24 hrs by paper electrophoretic analysis; format: ADME; details: carica papaya, buffer, pH 7.6, 24 h; summary of the method: as §2
[26] = Stability of the compound assessed as acylase (unknown origin)-mediated amide linkage cleavage at pH 7.6 after 24 hrs by paper electrophoretic analysis; format: ADME; details: buffer, pH 7.6, 24 h; summary of the method: as §2
[27] = Stability of the compound assessed as bacterial protease type 8-mediated amide linkage cleavage at pH 7.6 after 24 hrs by paper electrophoretic analysis; format: ADME; details: bacteria, buffer, pH 7.6, 24 h
[28] = Stability of the compound assessed as pancreatic protease type 1 (unknown origin)-mediated amide linkage cleavage at pH 7.6 after 24 hrs by paper electrophoretic analysis; format: ADME; details: buffer, pH 7.6, 24 h; summary of the method: as §2
[29] = Stability of the compound assessed as bacterial protease type 4-mediated amide linkage cleavage at pH 7.6 after 24 hrs by paper electrophoretic analysis; format: ADME; details: bacteria, buffer, pH 7.6, 24 h; summary of the method: as §2
[30] = Linear competitive inhibition of rabbit muscle AMP aminohydrolase using AMP as substrate at 21 to 42 uM by Lineweaver-Burk plot analysis; format: tissue-based, Oryctolagus cuniculus, Muscle tissue; summary of the method: as §1
[31] = Stability of the compound in Tris buffer at pH 8.5 at 22 degC; format: physicochemical
[32] = Linear competitive inhibition of rabbit muscle AMP aminohydrolase using AMP as substrate at 64 to 128 uM by Lineweaver-Burk plot analysis; format: tissue-based, Oryctolagus cuniculus, Muscle tissue; summary of the method: as §1
[33] = Linear competitive inhibition of rabbit muscle AMP aminohydrolase using AMP as substrate at 26 to 52 uM by Lineweaver-Burk plot analysis; format: tissue-based, Oryctolagus cuniculus, Muscle tissue; summary of the method: as §1

Rf [1]: 0.21
Km (Oryctolagus cuniculus [2]): 140 µM
Activity (Oryctolagus cuniculus [3]): 0.65%
Rf [4]: 0.49
SMILES: NCC(C[C@H]1O[C@@H](n2cnc3c(N)ncnc32)[C@H](O)[C@@H]1O)P(=O)(O)O (stereo partly drawn)

Ki [5]: 19 µM
Rf [1]: 0.33
Activity (Oryctolagus cuniculus [3]): 0%
Rf [4]: 0.75
SMILES: COC(=O)NCC(C[C@H]1O[C@@H](n2cnc3c(N)ncnc32)[C@H](O)[C@@H]1O)P(=O)(O)O (stereo partly drawn)

Rf [6]: 0.41
Rf [1]: 0.56
Km (Oryctolagus cuniculus [2]): 670 µM
Activity (Oryctolagus cuniculus [3]): 0.07%
Ki [7]: 105 µM
Rf [8]: 0.34
SMILES: CC(=O)O[C@@H]1[C@H](OC(C)=O)[C@@H](COP(=O)(O)O)O[C@H]1n1cnc2c(N)ncnc21

Rf [1]: 0.27
Rf [4]: 0.71
SMILES: N#CC(C[C@H]1O[C@@H](n2cnc3c(N)ncnc32)[C@H](O)[C@@H]1O)P(=O)(O)O (stereo partly drawn)

Ki [9]: 260 µM
Rf [10]: 0.3
Rf [11]: 0.34
Rf [1]: 0.59
Km (Oryctolagus cuniculus [2]): 130 µM
Activity (Oryctolagus cuniculus [3]): 0.5%
Rf [8]: 0.4
SMILES: CC1(C)O[C@@H]2[C@H](O1)[C@@H](COP(=O)(O)O)O[C@H]2n1cnc2c(N)ncnc21

Km (Oryctolagus cuniculus [2]): 600 µM
Vmax (Oryctolagus cuniculus [2]): 294 µmol/min
Activity (Oryctolagus cuniculus [3]): 100%
SMILES: Nc1ncnc2c1ncn2[C@@H]1O[C@H](COP(=O)(O)O)[C@@H](O)[C@H]1O

Ki [12]: 30 µM
Activity (Oryctolagus cuniculus [13]): > 0%
Ki [14]: 47 µM
SMILES: CC(=O)NC[C@@H](OP(=O)(O)O)[C@H]1O[C@@H](n2cnc3c(N)ncnc32)[C@H](O)[C@@H]1O

Ki [15]: 205 µM
Activity (Oryctolagus cuniculus [13]): 0%
SMILES: CCC(=O)NC[C@@H](OP(=O)(O)O)[C@H]1O[C@@H](n2cnc3c(N)ncnc32)[C@H](O)[C@@H]1O

Ki [16]: 42 µM
SMILES: CCC(=O)NC[C@H](OP(=O)(O)O)[C@H]1O[C@@H](n2cnc3c(N)ncnc32)[C@H](O)[C@@H]1O

Ki [17]: 16 µM
Rf [1]: 0.41
Activity (Oryctolagus cuniculus [3]): 0%
Rf [4]: 0.78
SMILES: CCOC(=O)NCC(C[C@H]1O[C@@H](n2cnc3c(N)ncnc32)[C@H](O)[C@@H]1O)P(=O)(O)O (stereo partly drawn)

Ki [18]: 14 µM
Rf [1]: 0.55
Activity (Oryctolagus cuniculus [3]): 0%
Rf [4]: 0.81
SMILES: CCCOC(=O)NCC(C[C@H]1O[C@@H](n2cnc3c(N)ncnc32)[C@H](O)[C@@H]1O)P(=O)(O)O (stereo partly drawn)

Ki [19]: 18 µM
Activity (Oryctolagus cuniculus [3]): > 0%
SMILES: CC(=O)NC[C@H](OP(=O)(O)O)[C@H]1O[C@@H](n2cnc3c(N)ncnc32)[C@H](O)[C@@H]1O

Stability [20]: Stable
Stability [21]: Stable
Stability [22]: Stable
Stability [23]: Stable
Stability [24]: Stable
Stability [25]: Stable
Stability [26]: Stable
Rf [1]: 0.39
Activity (Oryctolagus cuniculus [3]): 0%
Stability [27]: Stable
Stability [28]: Stable
Rf [4]: 0.83
Stability [29]: Stable
Ki [30]: 17 µM
SMILES: CCC(=O)NCC(C[C@H]1O[C@@H](n2cnc3c(N)ncnc32)[C@H](O)[C@@H]1O)P(=O)(O)O (stereo partly drawn)

Stability [31]: 16 h
Rf [6]: 0.27
Rf [10]: 0.17
Rf [1]: 0.31
Km (Oryctolagus cuniculus [2]): 120 µM
Activity (Oryctolagus cuniculus [3]): 7.8%
Ki [32]: 330 µM
Rf [8]: 0.18
SMILES: CC(=O)OC(C[C@H]1O[C@@H](n2cnc3c(N)ncnc32)[C@H](O)[C@@H]1O)P(=O)(O)O (stereo partly drawn)

Rf [6]: 0.49
Rf [10]: 0.39
Rf [1]: 0.65
Rf [8]: 0.5
SMILES: CC(=O)OC(C[C@H]1O[C@@H](n2cnc3c(N)ncnc32)[C@@H]2OC(C)(C)O[C@@H]21)P(=O)(O)O (stereo partly drawn)

Stability [20]: Stable
Stability [21]: Stable
Ki [33]: 20 µM
Stability [22]: Stable
Stability [23]: Stable
Stability [24]: Stable
Stability [25]: Stable
Stability [26]: Stable
Rf [1]: 0.29
Km (Oryctolagus cuniculus [2]): 80 µM
Activity (Oryctolagus cuniculus [3]): 0.61%
Stability [27]: Stable
Stability [28]: Stable
Rf [4]: 0.73
Stability [29]: Stable
SMILES: CC(=O)NCC(C[C@H]1O[C@@H](n2cnc3c(N)ncnc32)[C@H](O)[C@@H]1O)P(=O)(O)O (stereo partly drawn)
